Values after ≈ are worked out from the molar mass of the structure shown.
How the values were obtained:
Format in all cases: functional
[1] = system: Staphylococcus aureus; experiment: Antimicrobial activity against oxacillin sensitive and vancomycin resistant Staphylococcus aureus isolate 3130VR by broth microdilution method
Summary of the method: (§1)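 Broth microdilution MIC in cation-adjusted Mueller-Hinton broth per CLSI (formerly NCCLS) guidelines. Strains were routinely grown in brain heart infusion broth or agar at 37°C with shaking at 220 rpm. Vancomycin-passaged derivatives were raised by serial broth passage through 0.5 to 32 µg/ml vancomycin, then maintained on BHI agar with 32 µg/ml vancomycin.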

[2] = system: Staphylococcus aureus; experiment: Antimicrobial activity against homotypic oxacillin resistant and vancomycin resistant Staphylococcus aureus isolate 3130V32 by broth microdilution method; summary of the method: as §1
[3] = system: Staphylococcus aureus; experiment: Antimicrobial activity against oxacillin sensitive and vancomycin resistant Staphylococcus aureus isolate VP32 by broth microdilution method; summary of the method: as §1
[4] = system: Staphylococcus aureus; experiment: Antimicrobial activity against homotypic oxacillin resistant and vancomycin resistant Staphylococcus aureus isolate 5827V32 by broth microdilution method; summary of the method: as §1
[5] = system: Staphylococcus aureus; experiment: Antimicrobial activity against heterotypic oxacillin resistant and vancomycin intermediate resistant Staphylococcus aureus isolate 5836 by broth microdilution method; summary of the method: as §1
[6] = system: Staphylococcus aureus; experiment: Antimicrobial activity against oxacillin sensitive and vancomycin resistant Staphylococcus aureus isolate 5836VR by broth microdilution method
Summary of the method: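 MIC by broth microdilution in cation-adjusted Mueller-Hinton broth, following CLSI (formerly NCCLS) guidelines. The isolate came from an MRSA parent passaged in broth through stepwise vancomycin (0.5 to 32 µg/ml). It was then kept on BHI agar with 32 µg/ml vancomycin and selected as unable to grow on 6 µg/ml oxacillin. Routine growth was in BHI at 37°C.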

[7] = system: Staphylococcus aureus; experiment: Antimicrobial activity against homotypic oxacillin resistant and vancomycin resistant Staphylococcus aureus isolate 5836V32 by broth microdilution method; summary of the method: as §1
[8] = system: Staphylococcus aureus; experiment: Antimicrobial activity against oxacillin sensitive and tetracycline and vancomycin resistant Staphylococcus aureus isolate 3130V32deltamecA with mecA::tetM genotype by broth microdilution method; summary of the method: as §1
[9] = system: Staphylococcus aureus; experiment: Antimicrobial activity against homotypic oxacillin resistant and vancomycin sensitive Staphylococcus aureus isolate 3130 by broth microdilution method; summary of the method: as §1
[10] = system: Staphylococcus aureus; experiment: Antimicrobial activity against homotypic oxacillin resistant and vancomycin intermediate resistant Staphylococcus aureus isolate 5827 by broth microdilution method; summary of the method: as §1
[11] = system: Staphylococcus aureus; experiment: Antimicrobial activity against homotypic oxacillin resistant Staphylococcus aureus isolate 450MHomo by broth microdilution method; summary of the method: as §1
[12] = system: Staphylococcus aureus; experiment: Antimicrobial activity against oxacillin sensitive Staphylococcus aureus isolate 450MHomoex with SCCmec excised genotype by broth microdilution method; summary of the method: as §1
[13] = system: Staphylococcus aureus; experiment: Antimicrobial activity against oxacillin sensitive and tetracycline resistant Staphylococcus aureus isolate 450MHomodeltamecA with mecA::tetM genotype by broth microdilution method; summary of the method: as §1

CN[C@H](CC(C)C)C(=O)N[C@H]1C(=O)N[C@@H](CC(N)=O)C(=O)N[C@H]2C(=O)N[C@H]3C(=O)N[C@H](C(=O)N[C@H](C(=O)O)c4cc(O)cc(O)c4-c4cc3ccc4O)[C@H](O)c3ccc(c(Cl)c3)Oc3cc2cc(c3O[C@@H]2O[C@H](CO)[C@@H](O)[C@H](O)[C@H]2O[C@H]2C[C@](C)(N)[C@H](O)[C@H](C)O2)Oc2ccc(cc2Cl)[C@H]1O [VANCOMYCIN]
MIC [1]: 32 µg/mL (≈ 22.1 µM)
MIC [2]: 32 µg/mL (≈ 22.1 µM)
MIC [3]: 32 µg/mL (≈ 22.1 µM)
MIC [4]: 32 µg/mL (≈ 22.1 µM)
MIC [5]: 8 µg/mL (≈ 5.52 µM)
MIC [6]: 32 µg/mL (≈ 22.1 µM)
MIC [7]: 32 µg/mL (≈ 22.1 µM)
MIC [8]: 32 µg/mL (≈ 22.1 µM)

Cc1onc(-c2ccccc2)c1C(=O)N[C@@H]1C(=O)N2[C@@H]1SC(C)(C)[C@@H]2C(=O)O [OXACILLIN]
MIC [9]: > 8 µg/mL
MIC [1]: 0.5 µg/mL (≈ 1.25 µM)
MIC [2]: > 8 µg/mL
MIC [10]: > 8 µg/mL
MIC [3]: 0.5 µg/mL (≈ 1.25 µM)
MIC [4]: > 8 µg/mL
MIC [5]: > 8 µg/mL
MIC [6]: 0.25 µg/mL (≈ 0.623 µM)
MIC [7]: > 8 µg/mL
MIC [11]: > 8 µg/mL
MIC [12]: 0.5 µg/mL (≈ 1.25 µM)
MIC [13]: 0.5 µg/mL (≈ 1.25 µM)
MIC [8]: 0.5 µg/mL (≈ 1.25 µM)
